Test results from ChEMBL document CHEMBL3272057, “Synthesis and structure-toxicity relationships of three new stable analogues of acetyl-seco-hemicholinium-3” (J Med Chem, 1976).
Activity calls are given as the source filed them. The rule behind the calls is not given here.

Key:
[1] = Chemical stability of the compound in deuterium oxide solutions at pH 7.4 up to 48 hrs by NMR analysis; type: physicochemical; conditions: buffer, pH 7.4, 48 h
[2] = Toxicity in ip dosed Charles River CD-1 albino mouse assessed as mortality at >LD95 in presence of choline; type: organism-based; conditions: CD-1, mouse, in vivo, read-out: Activity
Method in brief: (§1)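 CD-1 male mice. Choline (20 mg/kg) or neostigmine (0.2 mg/kg) was given ip 1 min before an ip >LD95 dose of compound in saline. Read-out was % mortality.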

[3] = target: T1, Acetylcholinesterase (Bos taurus) (UniProt P23795); assay: Binding affinity to bovine erythrocyte acetylcholinesterase in water at pH 7.4 at 100 x 10^-5 M up to 6 hrs by UV-spectra analysis
T1 sequence (whole entry): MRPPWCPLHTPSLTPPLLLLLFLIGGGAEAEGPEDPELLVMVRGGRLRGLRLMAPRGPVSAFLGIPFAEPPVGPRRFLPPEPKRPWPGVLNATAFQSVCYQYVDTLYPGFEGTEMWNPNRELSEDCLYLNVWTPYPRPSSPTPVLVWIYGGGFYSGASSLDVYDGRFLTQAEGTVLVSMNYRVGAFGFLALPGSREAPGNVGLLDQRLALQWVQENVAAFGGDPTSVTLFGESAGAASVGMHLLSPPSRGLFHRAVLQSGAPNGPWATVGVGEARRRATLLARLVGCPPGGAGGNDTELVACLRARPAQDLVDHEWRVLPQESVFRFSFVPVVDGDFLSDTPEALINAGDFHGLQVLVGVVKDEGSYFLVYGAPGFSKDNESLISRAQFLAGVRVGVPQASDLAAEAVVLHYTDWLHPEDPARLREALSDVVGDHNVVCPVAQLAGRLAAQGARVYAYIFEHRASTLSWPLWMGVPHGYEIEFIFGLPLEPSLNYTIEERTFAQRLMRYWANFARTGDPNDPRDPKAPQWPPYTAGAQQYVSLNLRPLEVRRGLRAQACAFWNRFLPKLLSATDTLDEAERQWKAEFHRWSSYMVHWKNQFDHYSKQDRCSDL
Method in brief: (§2)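 Test solutions 100 × 10⁻⁵ M in pH 7.4 buffered water. UV spectrum recorded against identically buffered water reference. 0.1 ml of bovine erythrocyte acetylcholinesterase (40 μ/ml, pH 7.4 buffer) was added to 1-ml sample and reference, giving an enzyme level similar to blood. Spectrum recorded immediately, then again after incubation at 37° for 6 h. Shift in λmax was read.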

[4] = Ratio of hemicholinium-3 LD50 to compound LD50 for toxicity in ip dosed Charles River CD-1 albino mouse measured within 5 mins; type: organism-based; conditions: CD-1, mouse, in vivo
[5] = Chemical stability of the compound in deuterium oxide solutions at slightly acidic condition up to 48 hrs by NMR analysis; type: physicochemical
[6] = test system: Mus musculus; assay: (§3) Toxicity in ip dosed Charles River CD-1 albino mouse measured within 5 mins; type: organism-based; conditions: mouse, in vivo, 5 min
[7] = as §3; type: organism-based; conditions: CD-1, mouse, in vivo
[8] = Chemical stability of the compound in water at slightly acidic condition up to 48 hrs by NMR analysis; type: physicochemical; conditions: buffer
[9] = test system: Mus musculus; assay: Toxicity in ip dosed Charles River CD-1 albino mouse assessed as reduction of cardiac contraction; type: organism-based, Heart; conditions: in vivo
[10] = Toxicity in ip dosed Charles River CD-1 albino mouse assessed as mortality at >LD95 in presence of neostigmine; type: organism-based; conditions: CD-1, mouse, in vivo, read-out: Activity; method in brief: as §1
[11] = test system: Mus musculus; assay: Toxicity in ip dosed Charles River CD-1 albino mouse assessed as increase of peristalsis of small intestine; type: organism-based; conditions: in vivo
[12] = Chemical stability of the compound in water at pH 7.4 up to 48 hrs by NMR analysis; type: physicochemical; conditions: buffer, pH 7.4, 48 h
[13] = target: T1, Acetylcholinesterase (Bos taurus); assay: Binding affinity to bovine erythrocyte acetylcholinesterase in water at pH 7.4 at 100 x 10^-5 M measured immediately by UV-spectra analysis; method in brief: as §2

Row | SMILES | Stability [1] | mortality [2] [%] | Activity [3] | selectivity ratio at 5 min [4] | Stability [5] | LD95 [6] [mg/kg] | LD50 at 5 min [7] [mg/kg] | Stability [8] | Activity [9] | mortality [10] [%] | Activity [11] | Stability [12] | Activity [13]
1 | CCCCC[N+](C)(C)CC(=O)c1ccc(-c2ccc(C(=O)C[N+](C)(C)CCCCC)cc2)cc1.[Br-].[Br-] | Stable | 30 | inactive | 43.1 | Stable | 5.8 | 5.6 | Stable | Non-toxic | 80 | Toxic | Stable | –
2 | CCOCC[N+](C)(C)CC(=O)c1ccc(-c2ccc(C(=O)C[N+](C)(C)CCOCC)cc2)cc1.[Br-].[Br-] | Stable | 0 | inactive | 14.2 | Stable | 2.67 | 1.84 | Stable | Non-toxic | 80 | Toxic | Stable | –
3 | CC(=O)CCC[N+](C)(C)CC(=O)c1ccc(-c2ccc(C(=O)C[N+](C)(C)CCCC(C)=O)cc2)cc1.[Br-].[Br-] | Stable | 0 | inactive | 23.8 | Stable | 4.6 | 3.1 | Stable | Non-toxic | 70 | Toxic | Stable | –
4 | CC(=O)OCC[N+](C)(C)CC(=O)c1ccc(-c2ccc(C(=O)C[N+](C)(C)CCOC(C)=O)cc2)cc1.[Br-].[Br-] | – | – | – | 1 | – | 0.4 | 0.125 | – | Non-toxic | – | Toxic | – | Active
5 | C[N+]1(C)CCOC(O)(c2ccc(-c3ccc(C4(O)C[N+](C)(C)CCO4)cc3)cc2)C1 (configuration not stated) [HEMICHOLINIUM-3] | – | – | inactive | – | – | 0.2 | 0.13 | – | Non-toxic | – | Toxic | – | –
